Measured values taken from ChEMBL document CHEMBL1944616, “Benzoxaborole antimalarial agents. Part 2: Discovery of fluoro-substituted 7-(2-carboxyethyl)-1,3-dihydro-1-hydroxy-2,1-benzoxaboroles” (Bioorg Med Chem Lett, 2012).

What was measured:
[1] = test system: Plasmodium falciparum; assay: Antimalarial activity against ring stage Plasmodium falciparum 3D7 infected in human erythrocytes after 48 hrs by flow cytometry; type: functional, organism-based; details: 3D7, 48 h
[2] = Growth inhibition of human Jurkat cells at 25 uM after 72 hrs by MTT assay; type: cell-based; details: read-out: GI
Procedure, shortened: (§1)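 Cytotoxicity counter-screen on human Jurkat (T cell) and human HeLa (cervical carcinoma) cell lines. Selected compounds were tested at one fixed concentration each.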

[3] = Growth inhibition of human HeLa cells at 25 uM after 72 hrs by MTT assay; type: cell-based; details: read-out: GI; procedure, shortened: as §1

Structure (SMILES)	IC50 [1]	inhibition at 72 h, 25 µM [2]	inhibition at 72 h, 25 µM [3]
O=C(O)C(F)Cc1cccc2c1B(O)OC2 (stereo not given)	830 nM		
Cc1ccc(CCC(=O)O)c2c1COB2O	1450 nM		
CC(=O)Nc1ccc(CCC(=O)O)c2c1COB2O	> 5000 nM		
O=P(O)(O)CCc1cccc2c1B(O)OC2	> 5000 nM	3%	26%
O=C1NC(=O)C(Cc2cccc3c2B(O)OC3)N1 (stereo not given)	> 5000 nM	14.1%	67.7%
O=C(O)C1CCc2ccc3c(c2C1)B(O)OC3 (stereo not given)	1820 nM		
O=C(O)CCc1c(Cl)ccc2c1B(O)OC2	750 nM		
COc1cc(CCC(=O)O)c2c(c1)COB2O	3480 nM		
O=C(O)CCc1cc(Cl)cc2c1B(O)OC2	1330 nM		
O=C(O)CCc1cc(F)cc2c1B(O)OC2	61 nM		
O=C1C(O)=C([C@H]2CC[C@H](c3ccc(Cl)cc3)CC2)C(=O)c2ccccc21 [ATOVAQUONE]	1 nM		
